# In ChEMBL document CHEMBL1938255, “Novel 1-hydroxypiperazine-2,6-diones as new leads in the inhibition of metalloproteinases” (J Med Chem, 2011):
# Columns and labels:
# Stromelysin-1 = Stromelysin-1 (Homo sapiens, UniProt P08254); test: Inhibition of MMP3 using Mca-Arg-Pro-Lys-Pro-Val-Glu-Nva-Trp-Arg-Lys(Dnp)-NH2 as substrate preincubated for 4 hrs measured every 15 secs for 20 mins by fluorescence analysis
# How it was run: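 Pro-MMP3 activated with trypsin 5 μg/mL, 30 min, 37 °C, then soybean trypsin inhibitor 62 μg/mL. Enzyme at 5 nM final was incubated 4 h at 25 °C with seven inhibitor concentrations in Tris 50 mM pH 7.5, NaCl 150 mM, CaCl2 10 mM, Brij 35 0.05%, DMSO 1%.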
# [1] = Stability in D2O assessed as compound decomposition at pD 7 after 5 days by NMR spectroscopy; format: physicochemical; conditions: pH 7, read-out: Drug metabolism
# [2] = molecular target: 72 kDa type IV collagenase (Homo sapiens, UniProt P08253); test: Inhibition of human recombinant MMP2 using Mca-Lys-Pro-Leu-Gly-Leu-Dap(Dnp)-Ala-Arg-NH2 as substrate preincubated for 4 hrs measured every 15 secs for 20 mins by fluorescence analysis
# Chain of 72 kDa type IV collagenase (P08253 whole entry): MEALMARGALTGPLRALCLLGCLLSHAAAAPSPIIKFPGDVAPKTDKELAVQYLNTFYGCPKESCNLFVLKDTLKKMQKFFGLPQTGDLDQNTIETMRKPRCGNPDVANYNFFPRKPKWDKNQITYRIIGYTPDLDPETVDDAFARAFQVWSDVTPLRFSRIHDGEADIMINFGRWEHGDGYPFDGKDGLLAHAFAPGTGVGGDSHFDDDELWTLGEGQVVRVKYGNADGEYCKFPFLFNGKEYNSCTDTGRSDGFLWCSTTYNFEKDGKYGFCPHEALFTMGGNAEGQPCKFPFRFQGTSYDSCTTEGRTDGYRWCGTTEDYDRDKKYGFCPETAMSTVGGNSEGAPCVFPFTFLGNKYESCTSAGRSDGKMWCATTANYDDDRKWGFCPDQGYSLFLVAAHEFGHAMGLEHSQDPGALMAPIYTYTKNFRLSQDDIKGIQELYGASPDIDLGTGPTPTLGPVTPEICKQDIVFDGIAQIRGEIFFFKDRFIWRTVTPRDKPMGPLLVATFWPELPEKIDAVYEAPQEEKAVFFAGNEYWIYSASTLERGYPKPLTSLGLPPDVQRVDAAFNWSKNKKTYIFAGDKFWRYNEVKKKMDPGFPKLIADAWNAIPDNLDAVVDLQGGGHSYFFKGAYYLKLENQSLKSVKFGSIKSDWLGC
# How it was run: (§1)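 The proenzymes were activated with 2 mM APMA for 1 h at 37 °C. Final enzyme was 0.5 nM for MMP2 and 1.5 nM for MMP8. Each was incubated 4 h at 25 °C with seven inhibitor concentrations in pH 7.5 Tris/NaCl/CaCl2/Brij 35/1% DMSO buffer. With 2 μM substrate, fluorescence (325/395 nm) was read every 15 s for 20 min. IC50 came from fractional initial velocity; mean of three independent runs.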
# Neutrophil collagenase = Neutrophil collagenase (Homo sapiens, UniProt P22894); test: Inhibition of human recombinant MMP8 using Mca-Lys-Pro-Leu-Gly-Leu-Dap(Dnp)-Ala-Arg-NH2 as substrate preincubated for 4 hrs measured every 15 secs for 20 mins by fluorescence analysis; how it was run: as §1
# Chain of Neutrophil collagenase (P22894 whole entry): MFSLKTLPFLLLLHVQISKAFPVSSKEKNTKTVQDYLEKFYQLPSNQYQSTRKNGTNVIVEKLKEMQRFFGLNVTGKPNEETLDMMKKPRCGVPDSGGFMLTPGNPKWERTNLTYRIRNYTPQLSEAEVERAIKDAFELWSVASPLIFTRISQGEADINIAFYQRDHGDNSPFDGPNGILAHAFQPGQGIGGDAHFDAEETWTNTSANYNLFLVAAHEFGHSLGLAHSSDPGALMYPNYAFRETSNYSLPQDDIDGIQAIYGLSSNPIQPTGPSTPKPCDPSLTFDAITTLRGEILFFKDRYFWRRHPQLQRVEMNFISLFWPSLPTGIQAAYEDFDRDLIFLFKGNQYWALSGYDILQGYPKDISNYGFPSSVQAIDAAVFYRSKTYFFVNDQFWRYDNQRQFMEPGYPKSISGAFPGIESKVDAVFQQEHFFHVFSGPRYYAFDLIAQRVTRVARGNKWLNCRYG
# [3] = Stability in D2O assessed as compound decomposition at pD 7 after 24 hrs by NMR spectroscopy; format: physicochemical; conditions: pH 7, read-out: Drug metabolism
# [4] = molecular target: Disintegrin and metalloproteinase domain-containing protein 17 (Homo sapiens, UniProt P78536); test: Inhibition of TACE using Mca-Lys-Pro-Leu-Gly-Leu-Dap(Dnp)-Ala-Arg-NH2 as substrate preincubated for 4 hrs measured every 15 secs for 20 mins by fluorescence analysis
# Chain of Disintegrin and metalloproteinase domain-containing protein 17 (P78536 whole entry, the tested form may be a part): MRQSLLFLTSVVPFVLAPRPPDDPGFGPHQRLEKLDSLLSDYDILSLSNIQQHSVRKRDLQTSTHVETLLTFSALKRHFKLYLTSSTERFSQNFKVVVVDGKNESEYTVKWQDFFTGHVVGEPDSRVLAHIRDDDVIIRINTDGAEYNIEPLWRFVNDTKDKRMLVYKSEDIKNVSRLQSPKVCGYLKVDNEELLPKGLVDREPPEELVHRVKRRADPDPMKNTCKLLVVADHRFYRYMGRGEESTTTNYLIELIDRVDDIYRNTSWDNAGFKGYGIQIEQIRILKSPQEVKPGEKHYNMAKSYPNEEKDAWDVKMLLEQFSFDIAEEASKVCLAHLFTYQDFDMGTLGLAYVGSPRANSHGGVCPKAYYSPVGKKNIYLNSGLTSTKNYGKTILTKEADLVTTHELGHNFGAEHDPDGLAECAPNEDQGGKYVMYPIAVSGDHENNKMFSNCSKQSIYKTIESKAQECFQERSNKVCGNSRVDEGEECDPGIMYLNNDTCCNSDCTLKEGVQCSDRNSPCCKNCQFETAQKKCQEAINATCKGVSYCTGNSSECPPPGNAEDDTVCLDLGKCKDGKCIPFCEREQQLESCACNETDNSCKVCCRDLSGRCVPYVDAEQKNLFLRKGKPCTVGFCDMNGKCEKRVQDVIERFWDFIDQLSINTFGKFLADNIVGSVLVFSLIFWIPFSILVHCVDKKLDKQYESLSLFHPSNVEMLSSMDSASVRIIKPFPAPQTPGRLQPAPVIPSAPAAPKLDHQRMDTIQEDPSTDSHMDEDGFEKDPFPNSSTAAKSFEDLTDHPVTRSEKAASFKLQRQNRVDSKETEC
# How it was run: (§2)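 Catalytic domains of MMP14 (1.0 nM final) and MMP16 (15 nM), and TACE (7.5 nM), were incubated 4 h at 25 °C with seven inhibitor concentrations. Buffer was Tris 50 mM pH 7.5, NaCl 150 mM, CaCl2 10 mM, Brij 35 0.05%, DMSO 1%. Substrate 2 μM final; hydrolysis read at 325/395 nm every 15 s for 20 min. IC50 from Vi/Vo = 1/(1+[I]/IC50); mean of three experiments.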
# [5] = Stability in D2O assessed as compound decomposition at pD 7 after 20 days by NMR spectroscopy; format: physicochemical; conditions: pH 7, read-out: Drug metabolism
# Matrilysin = molecular target: T1, Matrilysin (Homo sapiens, UniProt P09237); test: Inhibition of MMP7 using Mca-Lys-Pro-Leu-Gly-Leu-Dap(Dnp)-Ala-Arg-NH2 as substrate preincubated for 4 hrs measured every 15 secs for 20 mins by fluorescence analysis
# T1 sequence (P09237 whole entry): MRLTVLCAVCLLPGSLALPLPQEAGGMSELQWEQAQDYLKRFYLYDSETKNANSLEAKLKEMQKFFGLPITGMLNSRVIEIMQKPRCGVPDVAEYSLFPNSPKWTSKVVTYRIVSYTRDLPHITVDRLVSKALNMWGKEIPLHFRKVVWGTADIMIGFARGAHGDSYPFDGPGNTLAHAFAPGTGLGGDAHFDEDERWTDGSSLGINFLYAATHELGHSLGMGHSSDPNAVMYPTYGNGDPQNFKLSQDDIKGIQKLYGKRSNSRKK
# How it was run: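 Pro-MMP7 activated with 3.3 mM APMA, 2 h, 37 °C, then used at 1.3 nM final. Enzyme was preincubated with seven inhibitor concentrations for 4 h at 25 °C in pH 7.5 Tris buffer with NaCl, CaCl2, Brij 35 and 1% DMSO. Fluorogenic substrate 2 μM final; fluorescence (325/395 nm) recorded every 15 s for 20 min. IC50 from initial-velocity ratio; mean of three experiments.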
# [6] = molecular target: Macrophage metalloelastase (Homo sapiens, UniProt P39900); test: Inhibition of MMP12 using Mca-Lys-Pro-Leu-Gly-Leu-Dap(Dnp)-Ala-Arg-NH2 as substrate preincubated for 4 hrs measured every 15 secs for 20 mins by fluorescence analysis
# Chain of Macrophage metalloelastase (P39900 whole entry): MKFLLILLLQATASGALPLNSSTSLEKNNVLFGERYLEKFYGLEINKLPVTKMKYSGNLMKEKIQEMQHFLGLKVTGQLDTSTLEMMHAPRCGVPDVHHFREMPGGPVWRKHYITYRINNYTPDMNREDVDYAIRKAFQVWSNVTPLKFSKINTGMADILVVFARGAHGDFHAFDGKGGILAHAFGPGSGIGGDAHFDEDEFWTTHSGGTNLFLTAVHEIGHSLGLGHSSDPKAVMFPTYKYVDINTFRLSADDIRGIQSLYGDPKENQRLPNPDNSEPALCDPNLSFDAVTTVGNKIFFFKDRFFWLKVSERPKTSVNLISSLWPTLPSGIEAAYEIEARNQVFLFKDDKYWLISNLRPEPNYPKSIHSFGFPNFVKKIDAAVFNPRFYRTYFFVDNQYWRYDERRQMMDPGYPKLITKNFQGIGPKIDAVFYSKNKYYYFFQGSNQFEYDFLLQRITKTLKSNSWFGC
# How it was run: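 Pro-MMP12 was autoactivated for 30 h at 37 °C in assay buffer (Tris 50 mM pH 7.5, NaCl 150 mM, CaCl2 10 mM, Brij 35 0.05%, DMSO 1%). Enzyme at 1.0 nM final was incubated 4 h at 25 °C with seven inhibitor concentrations. Substrate 2 μM final, fluorescence ex 325/em 395 nm every 15 s for 20 min. IC50 via initial-velocity equation; mean of three experiments.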
# [7] = Stability in D2O assessed as compound decomposition at pD 2 after 5 days by NMR spectroscopy; format: physicochemical; conditions: pH 2, read-out: Drug metabolism
# [8] = Stability in D2O assessed as compound decomposition at pD 2 after 48 hrs by NMR spectroscopy; format: physicochemical; conditions: pH 2, read-out: Drug metabolism
# [9] = molecular target: Matrix metalloproteinase-9 (Homo sapiens, UniProt P14780); test: Inhibition of human recombinant MMP9 using Mca-Lys-Pro-Leu-Gly-Leu-Dap(Dnp)-Ala-Arg-NH2 as substrate preincubated for 4 hrs measured every 15 secs for 20 mins by fluorescence analysis
# Chain of Matrix metalloproteinase-9 (P14780 whole entry): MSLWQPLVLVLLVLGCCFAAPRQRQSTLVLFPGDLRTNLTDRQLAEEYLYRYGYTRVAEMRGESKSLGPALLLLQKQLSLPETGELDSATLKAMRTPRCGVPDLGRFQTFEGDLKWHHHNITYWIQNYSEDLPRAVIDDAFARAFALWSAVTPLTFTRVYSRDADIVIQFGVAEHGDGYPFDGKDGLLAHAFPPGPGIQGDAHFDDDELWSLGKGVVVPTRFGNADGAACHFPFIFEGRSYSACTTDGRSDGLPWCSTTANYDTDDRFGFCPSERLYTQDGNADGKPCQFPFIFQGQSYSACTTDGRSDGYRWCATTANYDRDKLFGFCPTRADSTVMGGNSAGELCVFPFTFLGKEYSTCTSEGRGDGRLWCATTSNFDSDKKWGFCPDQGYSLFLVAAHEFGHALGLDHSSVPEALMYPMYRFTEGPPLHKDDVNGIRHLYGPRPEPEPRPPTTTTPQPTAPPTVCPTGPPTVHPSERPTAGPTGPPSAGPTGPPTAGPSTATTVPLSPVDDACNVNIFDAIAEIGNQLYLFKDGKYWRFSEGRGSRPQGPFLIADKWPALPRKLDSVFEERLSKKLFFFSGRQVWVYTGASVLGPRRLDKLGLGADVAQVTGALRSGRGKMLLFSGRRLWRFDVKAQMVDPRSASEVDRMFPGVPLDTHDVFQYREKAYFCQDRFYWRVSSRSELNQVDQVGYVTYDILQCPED
# How it was run: (§3)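 APMA activation at 1 mM, 1 h, 37 °C. Final enzyme was 0.3 nM for MMP13 and 1.3 nM for MMP9. Enzyme and inhibitor (seven concentrations) were incubated 4 h at 25 °C in Tris 50 mM pH 7.5 buffer with 150 mM NaCl, 10 mM CaCl2, 0.05% Brij 35, 1% DMSO. Substrate 2 μM final, ex 325/em 395 nm, every 15 s over 20 min. IC50 via Vi/Vo = 1/(1+[I]/IC50); three experiments averaged.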
# [10] = Stability in D2O assessed as compound decomposition at pD 7 after 3 days by NMR spectroscopy; format: physicochemical; conditions: pH 7, read-out: Drug metabolism
# [11] = molecular target: Matrix metalloproteinase-16 (Homo sapiens, UniProt P51512); test: Inhibition of human recombinant MMP16 using Mca-Lys-Pro-Leu-Gly-Leu-Dap(Dnp)-Ala-Arg-NH2 as substrate preincubated for 4 hrs measured every 15 secs for 20 mins by fluorescence analysis; how it was run: as §2
# Chain of Matrix metalloproteinase-16 (P51512 whole entry): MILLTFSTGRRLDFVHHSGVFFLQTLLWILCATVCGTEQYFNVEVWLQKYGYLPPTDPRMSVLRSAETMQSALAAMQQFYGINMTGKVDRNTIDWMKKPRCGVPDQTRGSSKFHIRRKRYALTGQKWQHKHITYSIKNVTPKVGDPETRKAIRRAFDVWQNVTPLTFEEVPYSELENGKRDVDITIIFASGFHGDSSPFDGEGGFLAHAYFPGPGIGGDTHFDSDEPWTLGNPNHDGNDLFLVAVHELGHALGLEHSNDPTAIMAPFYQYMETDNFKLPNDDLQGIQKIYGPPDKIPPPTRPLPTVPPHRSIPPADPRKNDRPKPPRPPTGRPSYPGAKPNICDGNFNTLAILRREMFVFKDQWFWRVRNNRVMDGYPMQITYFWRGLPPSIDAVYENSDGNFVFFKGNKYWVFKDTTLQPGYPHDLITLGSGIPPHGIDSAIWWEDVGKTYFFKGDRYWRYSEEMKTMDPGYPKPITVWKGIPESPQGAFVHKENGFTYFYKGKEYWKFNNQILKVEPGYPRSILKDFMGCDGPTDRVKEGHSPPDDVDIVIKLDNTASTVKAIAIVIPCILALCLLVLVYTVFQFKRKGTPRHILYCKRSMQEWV
# [12] = Stability in D2O assessed as compound decomposition at pD 2 after 24 hrs by NMR spectroscopy; format: physicochemical; conditions: pH 2, read-out: Drug metabolism
# [13] = Stability in D2O assessed as compound decomposition at pD 2 after 10 days by NMR spectroscopy; format: physicochemical; conditions: pH 2, read-out: Drug metabolism
# Collagenase 3 = Collagenase 3 (Homo sapiens, UniProt P45452); test: Inhibition of MMP13 using Mca-Lys-Pro-Leu-Gly-Leu-Dap(Dnp)-Ala-Arg-NH2 as substrate preincubated for 4 hrs measured every 15 secs for 20 mins by fluorescence analysis; how it was run: as §3
# Interstitial collagenase = molecular target: T2, Interstitial collagenase (Homo sapiens, UniProt P03956); test: Inhibition of MMP1 using Mca-Lys-Pro-Leu-Gly-Leu-Dap(Dnp)-Ala-Arg-NH2 as substrate preincubated for 4 hrs measured every 15 secs for 20 mins by fluorescence analysis
# T2 sequence (P03956 whole entry): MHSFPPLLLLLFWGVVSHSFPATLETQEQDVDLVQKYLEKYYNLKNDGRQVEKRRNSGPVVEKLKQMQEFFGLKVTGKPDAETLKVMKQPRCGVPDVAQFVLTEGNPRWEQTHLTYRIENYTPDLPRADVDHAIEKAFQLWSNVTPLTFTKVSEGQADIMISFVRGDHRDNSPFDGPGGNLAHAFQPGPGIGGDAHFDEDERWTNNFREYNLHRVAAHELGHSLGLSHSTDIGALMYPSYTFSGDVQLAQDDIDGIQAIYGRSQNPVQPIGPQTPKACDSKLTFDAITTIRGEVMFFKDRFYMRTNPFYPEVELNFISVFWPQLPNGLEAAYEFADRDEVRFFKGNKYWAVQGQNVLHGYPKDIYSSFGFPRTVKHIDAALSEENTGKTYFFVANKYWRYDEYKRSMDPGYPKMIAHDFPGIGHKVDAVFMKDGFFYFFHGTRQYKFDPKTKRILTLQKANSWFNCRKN
# How it was run: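 Pro-MMP1 activated with 2 mM APMA, 2 h, 37 °C. Enzyme at 2.0 nM final was preincubated 4 h at 25 °C with inhibitor at seven concentrations in Tris 50 mM pH 7.5, NaCl 150 mM, CaCl2 10 mM, Brij 35 0.05%, DMSO 1%. Substrate was 2 μM final, read ex 325/em 395 nm every 15 s for 20 min. IC50 from Vi/Vo = 1/(1+[I]/IC50); mean of three experiments.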
# [14] = molecular target: Matrix metalloproteinase-14 (Homo sapiens, UniProt P50281); test: Inhibition of human recombinant MMP14 using Mca-Lys-Pro-Leu-Gly-Leu-Dap(Dnp)-Ala-Arg-NH2 as substrate preincubated for 4 hrs measured every 15 secs for 20 mins by fluorescence analysis; how it was run: as §2
# Chain of Stromelysin-1 (P08254 whole entry): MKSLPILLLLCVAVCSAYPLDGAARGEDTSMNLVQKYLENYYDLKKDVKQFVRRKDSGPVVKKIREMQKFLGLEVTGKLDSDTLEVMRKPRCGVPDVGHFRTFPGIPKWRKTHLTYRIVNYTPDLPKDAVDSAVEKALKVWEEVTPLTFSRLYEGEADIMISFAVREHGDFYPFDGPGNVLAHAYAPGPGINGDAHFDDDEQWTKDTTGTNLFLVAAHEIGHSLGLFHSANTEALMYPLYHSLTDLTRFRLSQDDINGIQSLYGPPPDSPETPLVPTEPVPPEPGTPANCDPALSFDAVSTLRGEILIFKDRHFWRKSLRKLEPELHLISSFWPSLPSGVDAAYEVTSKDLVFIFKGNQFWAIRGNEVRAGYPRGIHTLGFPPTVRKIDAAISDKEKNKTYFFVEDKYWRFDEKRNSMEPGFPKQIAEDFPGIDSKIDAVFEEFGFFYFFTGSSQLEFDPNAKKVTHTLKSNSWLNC
structure (smiles),measurement,setting,value
CC(C)[C@H](C(=O)NO)N(CC(=O)O)S(=O)(=O)c1ccc(Oc2ccccc2)cc1,IC50,Stromelysin-1,6.7 nM
COc1ccc(S(=O)(=O)N2CC(=O)N(O)C(=O)[C@H]2C(C)C)cc1,degraded at 120 h,[1],6%
same,IC50,[2],1200 nM
same,IC50,Neutrophil collagenase,300 nM
same,degraded at 24 h,[3],< 1%
same,IC50,Stromelysin-1,3400 nM
same,IC50,[4],33000 nM
same,degraded at 480 h,[5],7%
same,IC50,Matrilysin,39000 nM
same,IC50,[6],66 nM
same,degraded at 120 h,[7],5%
same,degraded at 48 h,[8],2%
same,IC50,[9],690 nM
same,degraded at 72 h,[10],3%
same,IC50,[11],1100 nM
same,degraded at 24 h,[12],< 1%
same,degraded at 240 h,[13],8%
same,IC50,Collagenase 3,300 nM
same,IC50,Interstitial collagenase,4900 nM
same,IC50,[14],2200 nM
CC(C)[C@@H]1C(=O)N(O)C(=O)CN1S(=O)(=O)c1ccc(-c2ccccc2)cc1,IC50,[2],240 nM
same,IC50,Neutrophil collagenase,67 nM
same,IC50,Stromelysin-1,3900 nM
same,IC50,[4],16000 nM
same,IC50,[6],19 nM
same,IC50,[9],660 nM
same,IC50,[11],2200 nM
same,IC50,Collagenase 3,52 nM
same,IC50,Interstitial collagenase,1300 nM
same,IC50,[14],3900 nM
COc1ccc(S(=O)(=O)N(Cc2cccnc2)[C@@H](C(=O)NO)C(C)C)cc1 [CGS-27023A],IC50,Matrilysin,380 nM
CC(C)[C@@H]1C(=O)N(O)C(=O)CN1S(=O)(=O)c1ccc(Oc2ccccc2)cc1,IC50,[2],30 nM
same,IC50,Neutrophil collagenase,21 nM
same,IC50,Stromelysin-1,220 nM
same,IC50,[4],10000 nM
same,IC50,[6],23 nM
same,IC50,[9],30 nM
same,IC50,[11],39 nM
same,IC50,Collagenase 3,9.5 nM
same,IC50,Interstitial collagenase,1600 nM
same,IC50,[14],83 nM
